Tests used:
[1] = Toxicity in human MKN28 cells assessed as cell viability at 10 to 200 uM after 48 hrs by MTT assay; format: cell-based, MKN-28; details: read-out: Activity
Procedure, shortened: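 MKN28 cells incubated under basal conditions with compounds (10–200 µM) for 1–48 h, with serum-free medium as control. Viability read by MTT assay. Mean ± SD from three separate experiments run in duplicate.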

[2] = Inhibition of xanthine oxidase in human MKN28 cells assessed as inhibition of xanthine oxidase-induced cell damage by measuring cell viability at 10 to 200 uM after 48 hrs by MTT assay; format: cell-based; details: mkn-28, 48 h
Procedure, shortened: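 MKN28 cells pre-incubated with compounds (10–200 µM) for 1–48 h, washed, then exposed for 2 h to xanthine (1 mM) plus xanthine oxidase to induce oxidative stress. Controls were serum-free medium alone, and serum-free medium followed by X–XO. Viability read by MTT assay. Mean ± SD from three separate experiments run in duplicate.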

[3] = Antioxidant activity assessed as DPPH radical scavenging activity after 10 mins; format: physicochemical
Procedure, shortened: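 Freshly prepared DPPH solution in test tubes; analogue solutions (1 mM–1 µM) added to a final volume of 2.25 mL. Absorbance read at 515 nm after 10 min. References prepared as 1 mM methanol stocks. IC50 calculated from at least three independent experiments.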

In the case of COc1cc(C2Oc3cc([C@H]4Oc5cc(O)cc(O)c5C(=O)[C@@H]4O)ccc3OC2CO)ccc1O (stereo partly specified) [SILIBININ], the viability at 48 h, up to 200 µM [1] is reported as 45.3%, the Activity [2] is reported as 42.4% and the IC50 [3] is reported as 392 µM.
With COc1cc([C@H]2Oc3cc([C@H]4Oc5cc(O)cc(O)c5C(=O)[C@@H]4O)ccc3O[C@H]2COP(=O)([O-])OC2O[C@H](CO)[C@@H](O)[C@H](O)[C@H]2O)ccc1O.[Na+] (stereo partly specified) the viability at 48 h, up to 200 µM [1] was 89.2%, the Activity [2] was 42.7% and the IC50 [3] was 302 µM.
With COc1cc([C@H]2Oc3cc([C@H]4Oc5cc(O)cc(O)c5C(=O)[C@@H]4O)ccc3O[C@H]2COP(=O)([O-])OC2O[C@H](CO)[C@H](O)[C@H](O)[C@H]2O)ccc1O.[Na+] (stereo partly specified) the viability at 48 h, up to 200 µM [1] was 84.1%, the Activity [2] was 42.8% and the IC50 [3] was 233 µM.
Compound COc1cc([C@H]2Oc3cc([C@H]4Oc5cc(O)cc(O)c5C(=O)[C@@H]4O)ccc3O[C@H]2COP(=O)([O-])OC2O[C@H](CO)[C@H](OC3O[C@H](CO)[C@H](O)[C@H](O)[C@H]3O)[C@H](O)[C@H]2O)ccc1O.[Na+] (stereo partly specified) has a viability at 48 h, up to 200 µM [1] of 91.8%, an Activity [2] of 48.4% and an IC50 [3] of 155 µM.
For COc1cc([C@H]2Oc3cc(-c4oc5cc(O)cc(O)c5c(=O)c4O)ccc3O[C@@H]2CO)ccc1O, the IC50 [3] was 27 µM.
For COc1cc([C@H]2Oc3cc([C@H]4Oc5cc(O)cc(O)c5C(=O)[C@@H]4O)ccc3O[C@H]2COP(=O)([O-])OC2O[C@H](CO)[C@@H](O)[C@H](O)[C@@H]2O)ccc1O.[Na+] (stereo partly specified), the viability at 48 h, up to 200 µM [1] was 89.5%, the Activity [2] was 42.3% and the IC50 [3] was 108 µM.

Source: ChEMBL document CHEMBL3352053, “New silibinin glyco-conjugates: synthesis and evaluation of antioxidant properties” (Bioorg Med Chem Lett, 2014)
